Data reported in ChEMBL document CHEMBL3632529, “1,2,3-Triazole pharmacophore-based benzofused nitrogen/sulfur heterocycles with potential anti-Moraxella catarrhalis activity” (2015).
In brackets after ≈: the same amount, converted by molar mass.

Tests used:
Format in all cases: functional
Escherichia coli = assay: Antibacterial activity against Escherichia coli ATCC 25922 after overnight incubation by broth microdilution method
In short: (§1)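 MIC per CLSI standard broth microdilution, with azithromycin as the reference antibiotic. Compounds were tested as double dilutions. Inocula were made by direct colony suspension at 5 × 10⁴ cfu/well. MIC was read visually after overnight incubation at 37 °C in ambient air.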

Moraxella catarrhalis = assay: Antibacterial activity against Moraxella catarrhalis ATCC 23246 after overnight incubation by broth microdilution method; in short: as §1
Streptococcus pyogenes = assay: Antibacterial activity against Streptococcus pyogenes ATCC 700294 after overnight incubation by broth microdilution method
In short: (§2)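 Streptococci were grown on Mueller-Hinton agar with 5% sheep blood. CLSI broth microdilution MIC used double dilutions, with azithromycin as the reference. The test medium was modified by substituting 5% horse serum for lysed horse blood. Direct colony suspension inocula gave 5 × 10⁴ cfu/well. Growth was read visually after overnight incubation at 37 °C in ambient air.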

Streptococcus pneumoniae = assay: Antibacterial activity against Streptococcus pneumoniae ATCC 49619 after overnight incubation by broth microdilution method; in short: as §2
Staphylococcus aureus = assay: Antibacterial activity against Staphylococcus aureus ATCC 29213 after overnight incubation by broth microdilution method
In short: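 Colonies were grown on Mueller Hinton agar and suspended directly to give 5 × 10⁴ cfu/well. MIC was by CLSI broth microdilution with double dilutions of compound and azithromycin as the reference. Read-out was visual after overnight incubation at 37 °C in ambient air.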

Haemophilus influenzae = assay: Antibacterial activity against Haemophilus influenzae ATCC 49247 after overnight incubation by broth microdilution method
In short: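 Bacteria were grown on Mueller Hinton chocolate agar. MIC was then determined by CLSI broth microdilution, with azithromycin as the reference and compounds as double dilutions. Inocula were prepared by direct colony suspension at 5 × 10⁴ cfu/well. Plates were read visually after overnight incubation at 37 °C in ambient air.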

Fc1ccc(-n2cc(Cn3cnc4ccccc43)nn2)cc1 was tested, and the MIC (Escherichia coli) was > 128 µg/mL, the MIC (Moraxella catarrhalis) was 1 µg/mL (≈ 3.41 µM) and the MIC (Streptococcus pyogenes) was > 128 µg/mL. The MIC (Streptococcus pneumoniae) was > 128 µg/mL, the MIC (Staphylococcus aureus) was > 128 µg/mL and the MIC (Haemophilus influenzae) was > 128 µg/mL.

In the case of Cc1nc2ccccc2n1Cc1cn(-c2ccc(C(F)(F)F)cc2)nn1, the MIC (Escherichia coli) is reported as > 128 µg/mL, the MIC (Moraxella catarrhalis) is reported as 64 µg/mL (≈ 179 µM) and the MIC (Streptococcus pyogenes) is reported as > 128 µg/mL. For the same compound, the MIC (Streptococcus pneumoniae) was > 128 µg/mL, the MIC (Staphylococcus aureus) was > 128 µg/mL and the MIC (Haemophilus influenzae) was > 128 µg/mL.

In the case of Clc1cc(Cl)cc(-n2cc(Cn3cnc4ccccc43)nn2)c1, the MIC (Escherichia coli) is reported as > 128 µg/mL, the MIC (Moraxella catarrhalis) is reported as 16 µg/mL (≈ 46.5 µM) and the MIC (Streptococcus pyogenes) is reported as > 128 µg/mL. The MIC (Streptococcus pneumoniae) was > 128 µg/mL, the MIC (Staphylococcus aureus) was > 128 µg/mL and the MIC (Haemophilus influenzae) was > 128 µg/mL.

With FC(F)(F)c1ccc(-n2cc(Cn3cnc4ccccc43)nn2)cc1 the MIC (Escherichia coli) was > 128 µg/mL, the MIC (Moraxella catarrhalis) was 16 µg/mL (≈ 46.6 µM) and the MIC (Streptococcus pyogenes) was > 128 µg/mL. For the same compound, the MIC (Streptococcus pneumoniae) was > 128 µg/mL, the MIC (Staphylococcus aureus) was > 128 µg/mL and the MIC (Haemophilus influenzae) was > 128 µg/mL.

Compound CC[C@H]1OC(=O)[C@H](C)[C@@H](O[C@H]2C[C@@](C)(OC)[C@@H](O)[C@H](C)O2)[C@H](C)[C@@H](O[C@@H]2O[C@H](C)C[C@H](N(C)C)[C@H]2O)[C@](C)(O)C[C@@H](C)CN(C)[C@H](C)[C@@H](O)[C@]1(C)O [AZITHROMYCIN] has an MIC (Escherichia coli) of 8 µg/mL (≈ 10.7 µM), an MIC (Moraxella catarrhalis) of 0.25 µg/mL (≈ 0.334 µM) and an MIC (Streptococcus pyogenes) of 0.125 µg/mL (≈ 0.167 µM). For the same compound, the MIC (Streptococcus pneumoniae) was 0.25 µg/mL (≈ 0.334 µM), the MIC (Staphylococcus aureus) was 2 µg/mL (≈ 2.67 µM) and the MIC (Haemophilus influenzae) was 2 µg/mL (≈ 2.67 µM).

In the case of Fc1ccccc1-n1cc(Cn2cnc3ccccc32)nn1, the MIC (Escherichia coli) is reported as > 128 µg/mL, the MIC (Moraxella catarrhalis) is reported as 128 µg/mL (≈ 436 µM) and the MIC (Streptococcus pyogenes) is reported as > 128 µg/mL. The MIC (Streptococcus pneumoniae) was > 128 µg/mL, the MIC (Staphylococcus aureus) was > 128 µg/mL and the MIC (Haemophilus influenzae) was > 128 µg/mL.

With Cc1ccc2nc(-c3ccc(NCc4cn(-c5ccc(Cl)cc5)nn4)cc3)sc2c1 the MIC (Escherichia coli) was > 128 µg/mL, the MIC (Moraxella catarrhalis) was 64 µg/mL (≈ 148 µM) and the MIC (Streptococcus pyogenes) was > 128 µg/mL. For the same compound, the MIC (Streptococcus pneumoniae) was > 128 µg/mL, the MIC (Staphylococcus aureus) was > 128 µg/mL and the MIC (Haemophilus influenzae) was > 128 µg/mL.

For Cc1ccc2nc(-c3ccc(NCc4cn(Cc5cc(=O)oc6cc(O)ccc56)nn4)cc3)sc2c1, the MIC (Escherichia coli) was > 128 µg/mL, the MIC (Streptococcus pyogenes) was > 128 µg/mL and the MIC (Streptococcus pneumoniae) was > 128 µg/mL. For the same compound, the MIC (Staphylococcus aureus) was > 128 µg/mL and the MIC (Haemophilus influenzae) was > 128 µg/mL.

With Clc1ccc(-n2cc(Cn3cnc4ccccc43)nn2)cc1 the MIC (Escherichia coli) was > 128 µg/mL, the MIC (Moraxella catarrhalis) was 0.5 µg/mL (≈ 1.61 µM) and the MIC (Streptococcus pyogenes) was > 128 µg/mL. The MIC (Streptococcus pneumoniae) was > 128 µg/mL, the MIC (Staphylococcus aureus) was > 128 µg/mL and the MIC (Haemophilus influenzae) was > 128 µg/mL.

Cc1ccc2nc(-c3ccc(NCc4cn(-c5ccc(F)cc5)nn4)cc3)sc2c1 was tested, and the MIC (Escherichia coli) was > 128 µg/mL, the MIC (Moraxella catarrhalis) was 128 µg/mL (≈ 308 µM) and the MIC (Streptococcus pyogenes) was > 128 µg/mL. The MIC (Streptococcus pneumoniae) was > 128 µg/mL, the MIC (Staphylococcus aureus) was > 128 µg/mL and the MIC (Haemophilus influenzae) was > 128 µg/mL.
